In ChEMBL document CHEMBL3098046, “Fragment-based discovery of 6-azaindazoles as inhibitors of bacterial DNA ligase” (ACS Med Chem Lett, 2013):
≈ marks a conversion by molar mass, not a printed value. Each block holds one molecule with its values, some of them ahead of it.

Experiments:
DNA ligase [1] = molecular target: T1, DNA ligase (Staphylococcus aureus, UniProt Q9AIU7); assay: Binding affinity to C-terminal 6xHis-tagged Staphylococcus aureus DNA ligase (1 to 312) expressed in Escherichia coli BL21 (DE3) by ITC assay
DNA ligase [2] = molecular target: T1, DNA ligase; assay: Inhibition of C-terminal 6xHis-tagged full length recombinant Staphylococcus aureus DNA ligase (1 to 312) expressed in Escherichia coli BL21 (DE3) using oligonucleotide as substrate after 10 mins by TR-FRET assay
Streptococcus pyogenes = assay: Antibacterial activity against Streptococcus pyogenes 1307006P after 18 to 24 hrs by broth microdilution method; assay type: functional
Streptococcus pneumoniae = assay: Antibacterial activity against Streptococcus pneumoniae 1629 after 18 to 24 hrs by broth microdilution method; assay type: functional
Klebsiella pneumoniae [3] = assay: Antibacterial activity against TolC deficient Klebsiella pneumoniae 1161486a after 18 to 24 hrs by broth microdilution method; assay type: functional
Escherichia coli [4] = assay: Antibacterial activity against Escherichia coli 7623 after 18 to 24 hrs by broth microdilution method; assay type: functional
Acinetobacter baumannii [5] = assay: Antibacterial activity against Acinetobacter baumannii BM4454 after 18 to 24 hrs by broth microdilution method; assay type: functional
Haemophilus influenzae [6] = assay: Antibacterial activity against Haemophilus influenzae H128 after 18 to 24 hrs by broth microdilution method; assay type: functional
Escherichia coli [7] = assay: Antibacterial activity against TolC deficient Escherichia coli 7623 after 18 to 24 hrs by broth microdilution method; assay type: functional
Staphylococcus aureus [8] = assay: Antibacterial activity against Staphylococcus aureus Oxford after 18 to 24 hrs by broth microdilution method; assay type: functional
Pseudomonas aeruginosa [9] = assay: Antibacterial activity against Pseudomonas aeruginosa PAO(MV) after 18 to 24 hrs by broth microdilution method; assay type: functional
Pseudomonas aeruginosa [10] = assay: Antibacterial activity against Pseudomonas aeruginosa PAO322 after 18 to 24 hrs by broth microdilution method; assay type: functional
Klebsiella pneumoniae [11] = assay: Antibacterial activity against Klebsiella pneumoniae 1161486 after 18 to 24 hrs by broth microdilution method; assay type: functional
Haemophilus influenzae [12] = assay: Antibacterial activity against AcrB deficient Haemophilus influenzae H128 after 18 to 24 hrs by broth microdilution method; assay type: functional
[13] = Solubility of the compound; assay type: physicochemical
L5178Y = assay: Cytotoxicity against TK +/- expressing mouse L5178Y cells; assay type: cell-based
Outline: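 Mouse lymphoma cell line (described as lung lymphoma) used for general cytotoxicity, tested up to a highest concentration of 100 μM.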

Escherichia coli [14] = assay: Antibacterial activity against TolC deficient Escherichia coli TOP10 by broth microdilution method; assay type: functional
Staphylococcus aureus [15] = assay: Antibacterial activity against Staphylococcus aureus RN4220 expressing pYH4 by broth microdilution method in absence of anhydrotetracycline; assay type: functional
Escherichia coli [16] = assay: Antibacterial activity against TolC deficient Escherichia coli TOP10 expressing LigA G180E mutant by broth microdilution method; assay type: functional
Staphylococcus aureus [17] = assay: Antibacterial activity against Staphylococcus aureus RN4220 expressing pYH4 by broth microdilution method in presence of anhydrotetracycline; assay type: functional
[18] = Inhibition of Escherichia coli LigA
Escherichia coli [19] = assay: Antibacterial activity against TolC deficient Escherichia coli TOP10 expressing LigA R150S mutant by broth microdilution method; assay type: functional
Staphylococcus aureus [20] = assay: Antibacterial activity against Staphylococcus aureus RN4220 expressing pYH4-YerG/LigA by broth microdilution method in absence of anhydrotetracycline; assay type: functional
Escherichia coli [21] = assay: Antibacterial activity against TolC deficient Escherichia coli TOP10 expressing LigA R518H mutant by broth microdilution method; assay type: functional
Staphylococcus aureus [22] = assay: Antibacterial activity against Staphylococcus aureus RN4220 expressing pYH4-YerG/LigA by broth microdilution method in presence of anhydrotetracycline; assay type: functional
Acinetobacter baumannii [23] = assay: Antibacterial activity against Acinetobacter baumannii BM4652 expressing efflux transporter mutant after 18 to 24 hrs by broth microdilution method

- Kd (DNA ligase [1]): 10 µM
- IC50 (DNA ligase [2]): 17 µM
Compound: Clc1cccc(-c2nc[nH]n2)n1

- Kd (DNA ligase [1]): 38 µM
Compound: Clc1cncc(-c2nnc[nH]2)n1

- IC50 (DNA ligase [2]): 300 µM
Compound: c1ccc(-c2nnc[nH]2)nc1

- IC50 (DNA ligase [2]): 16 µM
Compound: FC(F)(F)c1cccc(-c2nc[nH]n2)n1

- MIC (Streptococcus pyogenes): 8 µg/mL (≈ 22.6 µM)
- MIC (Streptococcus pneumoniae): 2 µg/mL (≈ 5.66 µM)
- MIC (Klebsiella pneumoniae [3]): 8 µg/mL (≈ 22.6 µM)
- MIC (Escherichia coli [4]): > 128 µg/mL
- MIC (Acinetobacter baumannii [5]): > 128 µg/mL
- MIC (Haemophilus influenzae [6]): 16 µg/mL (≈ 45.3 µM)
- MIC (Escherichia coli [7]): 8 µg/mL (≈ 22.6 µM)
- MIC (Staphylococcus aureus [8]): 8 µg/mL (≈ 22.6 µM)
- MIC (Pseudomonas aeruginosa [9]): > 128 µg/mL
- MIC (Pseudomonas aeruginosa [10]): 64 µg/mL (≈ 181 µM)
- MIC (Klebsiella pneumoniae [11]): > 128 µg/mL
- MIC (Haemophilus influenzae [12]): 2 µg/mL (≈ 5.66 µM)
Compound: Nc1nc(OCC2CCC2)nc2c1ncn2[C@@H]1O[C@H](CF)[C@@H](O)[C@H]1O

- IC50 (DNA ligase [2]): 21 µM
Compound: CC(F)(F)c1cccc(-c2nnc[nH]2)n1

- solubility [13]: 12 µg/mL (≈ 45.4 µM)
- IC50 (DNA ligase [2]): 0.22 µM
Compound: FC(F)(F)c1cccc(-c2n[nH]c3cnccc23)n1

- IC50 (DNA ligase [2]): 140 µM
Compound: Cc1cccc(-c2nnc[nH]2)n1

Compound: OCCNc1cc(-c2n[nH]c3cnccc23)nc(C(F)(F)F)c1
- IC50 (L5178Y): 16 µg/mL (≈ 49.5 µM)
- solubility [13]: 113 µg/mL (≈ 350 µM)
- MIC (Streptococcus pyogenes): 128 µg/mL (≈ 396 µM)
- MIC (Streptococcus pneumoniae): 64 µg/mL (≈ 198 µM)
- MIC (Klebsiella pneumoniae [3]): > 128 µg/mL
- IC50 (DNA ligase [2]): 0.23 µM
- MIC (Escherichia coli [4]): > 128 µg/mL
- MIC (Acinetobacter baumannii [5]): > 128 µg/mL
- MIC (Haemophilus influenzae [6]): 128 µg/mL (≈ 396 µM)
- MIC (Escherichia coli [7]): 128 µg/mL (≈ 396 µM)
- MIC (Staphylococcus aureus [8]): 8 µg/mL (≈ 24.7 µM)
- MIC (Pseudomonas aeruginosa [9]): > 128 µg/mL
- MIC (Pseudomonas aeruginosa [10]): > 128 µg/mL
- MIC (Klebsiella pneumoniae [11]): > 128 µg/mL
- MIC (Haemophilus influenzae [12]): 8 µg/mL (≈ 24.7 µM)

- IC50 (DNA ligase [2]): 130 µM
Compound: COc1cccc(-c2nnc[nH]2)n1

Compound: OCCNc1cc(C(F)(F)F)nc(-c2n[nH]c3cnccc23)n1
- MIC (Escherichia coli [14]): 8 µg/mL (≈ 24.7 µM)
- Kd (DNA ligase [1]): 0.025 µM
- IC50 (L5178Y): > 36 µg/mL
- MIC (Streptococcus pyogenes): 8 µg/mL (≈ 24.7 µM)
- MIC (Streptococcus pneumoniae): 2 µg/mL (≈ 6.17 µM)
- MIC (Klebsiella pneumoniae [3]): 32 µg/mL (≈ 98.7 µM)
- IC50 (DNA ligase [2]): 0.015 µM
- MIC (Escherichia coli [4]): > 128 µg/mL
- MIC (Staphylococcus aureus [15]): 8 µg/mL (≈ 24.7 µM)
- MIC (Escherichia coli [16]): 64 µg/mL (≈ 197 µM)
- MIC (Staphylococcus aureus [17]): 8 µg/mL
- IC50 [18]: 0.097 µM
- MIC (Acinetobacter baumannii [5]): > 128 µg/mL
- MIC (Escherichia coli [19]): 64 µg/mL (≈ 197 µM)
- MIC (Haemophilus influenzae [6]): 16 µg/mL (≈ 49.3 µM)
- MIC (Staphylococcus aureus [20]): 16 µg/mL (≈ 49.3 µM)
- MIC (Escherichia coli [7]): 16 µg/mL (≈ 49.3 µM)
- MIC (Escherichia coli [21]): 64 µg/mL (≈ 197 µM)
- MIC (Staphylococcus aureus [8]): 4 µg/mL (≈ 12.3 µM)
- MIC (Staphylococcus aureus [22]): 128 µg/mL
- MIC (Pseudomonas aeruginosa [9]): > 128 µg/mL
- MIC (Acinetobacter baumannii [23]): 32 µg/mL (≈ 98.7 µM)
- MIC (Pseudomonas aeruginosa [10]): 32 µg/mL (≈ 98.7 µM)
- MIC (Klebsiella pneumoniae [11]): > 128 µg/mL
- MIC (Haemophilus influenzae [12]): 1 µg/mL (≈ 3.08 µM)

- IC50 (DNA ligase [2]): 53 µM
Compound: c1cc(-c2nnc[nH]2)nc(C2CCC2)c1
